{"data": "Measured values collected from several papers", "ADRA1B": "Alpha-1B adrenergic receptor (ADRA1B, Homo sapiens, UniProt P35368)", "Nuclear receptor subfamily 4 group A member 2": "Nuclear receptor subfamily 4 group A member 2 (Homo sapiens, UniProt P43354)", "P2RY14": "P2Y purinoceptor 14 (P2RY14, Homo sapiens, UniProt Q15391)", "note": "pKd, pKi: −log10 of the molar value."}
{"Compound": "Cc1cc(Oc2ncccc2CN2CCN(c3ccccc3[N+](=O)[O-])CC2)ccc1-c1c(C)c(=O)[nH]c(=O)n1C", "target": "ADRA1B", "effect on": "ligand displacement", "method": "radioligand", "endpoint": "pKi", "result": 5.53}
{"Compound": "COC(=O)c1cn(C)c2ccc(-c3cccnc3)cc12", "target": "Nuclear receptor subfamily 4 group A member 2", "effect on": "binding", "method": "ITC", "endpoint": "pKd", "result": 6.40}
{"Compound": "Cc1cc(Oc2ncccc2CN2CCN(c3cccc(F)c3)CC2)ccc1-c1c(C)c(=O)[nH]c(=O)n1C", "target": "ADRA1B", "effect on": "ligand displacement", "method": "radioligand", "endpoint": "pKi", "result": 5.52}
{"Compound": "O=C(O)c1cc(-c2ccc(-c3c[nH]nn3)cc2)c2ccc(-c3ccc(C(F)(F)F)cc3)cc2c1", "target": "P2RY14", "effect on": "ligand displacement in cells", "method": "flow cytometry", "endpoint": "pKi", "result": 8.67}
{"Compound": "Cc1cc(Oc2ncccc2CN2CCN(c3ccc(Cl)cc3)CC2)ccc1-c1c(C)c(=O)[nH]c(=O)n1C", "target": "ADRA1B", "effect on": "ligand displacement", "method": "radioligand", "endpoint": "pKi", "result": 5.59}
{"Compound": "O=C(O)c1cc(-c2ccc(-n3ccnn3)cc2)c2ccc(-c3ccc(C(F)(F)F)cc3)cc2c1", "target": "P2RY14", "effect on": "ligand displacement in cells", "method": "flow cytometry", "endpoint": "pKi", "result": 7.85}
{"Compound": "Cc1onc(-c2ccccc2)c1-c1ccc(S(N)(=O)=O)cc1", "target": "Nuclear receptor subfamily 4 group A member 2", "effect on": "binding", "method": "ITC", "endpoint": "pKd", "result": 5.92}
{"Compound": "CCC1c2ccsc2CCN1Cc1nc2ccc(Cl)cc2n1CCO (stereo not drawn)", "target": "DDB1- and CUL4-associated factor 1 (DCAF1, Homo sapiens, UniProt Q9Y4B6)", "effect on": "binding", "method": "SPR", "endpoint": "pKd", "result": 4.70}
{"Compound": "CCN(CC)Cc1cc(Nc2ccnc3cc(Cl)ccc23)ccc1O", "target": "Nuclear receptor subfamily 4 group A member 2", "effect on": "binding", "method": "ITC", "endpoint": "pKd", "result": 5.57}
{"Compound": "O=C(O)c1cc(-c2ccc(-n3cc(CCO)nn3)cc2)c2ccc(-c3ccc(C(F)(F)F)cc3)cc2c1", "target": "P2RY14", "effect on": "ligand displacement in cells", "method": "flow cytometry", "endpoint": "pKi", "result": 7.05}
{"Compound": "CCN(CC)CCCC(C)Nc1ccnc2cc(Cl)ccc12 (stereo not drawn)", "target": "Nuclear receptor subfamily 4 group A member 2", "effect on": "binding", "method": "ITC", "endpoint": "pKd", "result": 5.17}
{"Compound": "O=C(O)c1cc(-c2ccc(-n3nncc3CCOP(=O)(O)O)cc2)c2ccc(-c3ccc(C(F)(F)F)cc3)cc2c1", "target": "P2RY14", "effect on": "ligand displacement in cells", "method": "flow cytometry", "endpoint": "pKi", "result": 7.04}
{"Compound": "O=c1c(O[C@@H]2O[C@H](CO)[C@H](O)[C@H](O)[C@H]2O)c(-c2ccc(O)c(O)c2)oc2cc(O)cc(O)c12", "target": "Sortase B (srtB, Staphylococcus aureus, UniProt Q2FZE3)", "effect on": "binding", "method": "SPR", "endpoint": "pKd", "result": 3.70}
{"Compound": "Cc1cc(Oc2ncccc2CN2CCN(C(c3ccccc3)c3ccccc3)CC2)ccc1-c1c(C)c(=O)[nH]c(=O)n1C", "target": "ADRA1B", "effect on": "ligand displacement", "method": "radioligand", "endpoint": "pKi", "result": 6.14}
{"Compound": "O=C(O)c1cc(-c2ccc(-c3ccncc3)cc2)c2ccc(-c3ccc(C(F)(F)F)cc3)cc2c1", "target": "P2RY14", "effect on": "ligand displacement in cells", "method": "flow cytometry", "endpoint": "pKi", "result": 7.63}
